This passage reports IC50 and Activity results from ChEMBL document CHEMBL4334468, “Exploring Mitochondria-Mediated Intrinsic Apoptosis by New Phytochemical Entities: An Explicit Observation of Cytochrome c Dynamics on Lung and Melanoma Cancer Cells” (J Med Chem, 2019).

pIC50: −log10 of the molar value. Active and inactive are the calls of the source. The rule behind the calls is not given here.

Assay [1] has as its system WI-38. Briefly: Cytotoxicity in human WI38 cells assessed as reduction in cell viability incubated for 24 hrs by MTT assay. It counts as cell-based. To be noted: for IC50: wi-38. The essentials:
(§1)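 MTT viability assay on A375 melanoma, A549 lung adenocarcinoma and WI-38 normal lung fibroblast cells after 24 and 48 h treatment. IC50 values are in µM, expressed as mean ± SD.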

For assay [2], the system named is A549. Nature of the assay: Cytotoxicity in human A549 cells assessed as reduction in cell viability incubated for 24 hrs by MTT assay. The class given is functional, cell-based. Particulars: for pIC50: Homo sapiens, A549, 24 h, read-out: IC50; for IC50: a549. The gist of the method: as §1
Assay [3] has as its system A-375. Nature of the assay: Cytotoxicity in human A375 cells assessed as reduction in cell viability incubated for 48 hrs by MTT assay. The class given is functional, cell-based. To be noted: for pIC50: Homo sapiens, A-375, 48 h, read-out: IC50; for IC50: a-375. The essentials: as §1
The test system of assay [4] is A549. Nature of the assay: Cytotoxicity in human A549 cells assessed as reduction in cell viability incubated for 48 hrs by MTT assay. It counts as functional, cell-based. To be noted: for pIC50: Homo sapiens, A549, 48 h, read-out: IC50; for IC50: a549. The gist of the method:
as §1

Assay [5] deals with WI-38. Nature of the assay: Cytotoxicity in human WI38 cells assessed as reduction in cell viability incubated for 48 hrs by MTT assay. The class given is cell-based. Particulars: for IC50: wi-38; for pIC50: Homo sapiens, WI-38, 48 h, read-out: IC50. The essentials:
as §1

Assay [6] relates to A-375. Briefly: Cytotoxicity in human A375 cells assessed as reduction in cell viability incubated for 24 hrs by MTT assay. It counts as functional, cell-based. To be noted: for pIC50: Homo sapiens, A-375, 24 h, read-out: IC50; for IC50: a-375. The gist of the method:
as §1

The nature of assay [7]: Antioxidant activity assessed as hydroxyl radical scavenging activity at 1 to 1000 ug/ml incubated for 1 hr. It counts as functional.
Assay [8] concerns A549. Nature of the assay: Induction of GSH depletion in human A549 cells by fluorimetry. It counts as functional, cell-based.
Assay [9] is described as follows: Antioxidant activity at 1 to 1000 ug/ml incubated for 90 mins by FRAP assay. It counts as functional.
A short description of assay [10]: Antioxidant activity assessed as DPPH radical scavenging activity at 1 to 1000 ug/ml incubated for 30 mins by spectrophotometry. It counts as functional.
For assay [11], the system named is A-375. Briefly: Induction of GSH depletion in human A375 cells by fluorimetry. The class given is functional, cell-based.

As to `COc1cc(C2Oc3cc(-c4cc(=O)c5c(O)cc(O)cc5o4)ccc3OC2/C=C2/C(=O)ONC2c2ccc(C)cc2)ccc1O` (configuration not stated), the IC50 result in assay [1] and in assay [5] was “Non-Toxic” throughout. Further, the pIC50 was 4.90 in [2], 5.17 in [3], 5.05 in assay [4] and 5.04 in assay [6].
`COc1cc(C2Oc3cc(-c4cc(=O)c5c(O)cc(O)cc5o4)ccc3OC2/C=C2/C(=O)ON(c3ccccc3)C2C)ccc1O` (configuration not stated): the IC50 entry is “Non-Toxic” in [1], “Not Active” in assay [3], “Non-Toxic” in [5] and “Not Active” in assay [6]. Further, the pIC50 is 4.08 in assay [2] and 4.15 in [4].
For `COc1cc(C2Oc3cc(-c4cc(=O)c5c(O)cc(O)cc5o4)ccc3OC2/C=C2/C(=O)ONC2c2ccc(Cl)cc2)ccc1O` (configuration not stated), the IC50 entry in assay [1] and in assay [5] was “Non-Toxic” in each case. Moreover, the pIC50 in assay [2] was 5.70; in [3] it was 6.03; in [4], 5.92; in assay [6], 5.92.
Turning to `COc1cc(C2Oc3cc(-c4cc(=O)c5c(O)cc(O)cc5o4)ccc3OC2c2cc(C(=O)NS(=O)(=O)c3ccccc3)on2)ccc1O` (configuration not stated), the IC50 result in assay [1] and in assay [5] was “Non-Toxic” throughout. Moreover, the pIC50 in [2] is 4.29; in assay [3], 5.46; in [4] it was 5.20; in assay [6] it was 5.14.
For `COc1cc(C2Oc3cc(-c4cc(=O)c5c(O)cc(O)cc5o4)ccc3OC2/C=C2/C(=O)ONC2C(F)(F)F)ccc1O` (configuration not stated), the IC50 entry in assay [1] is “Non-Toxic”. The pIC50 is 5.68 in assay [2]; 6.08 in assay [3]; 4.79 in [4]; 4.02 in [5]; 5.70 in assay [6].
Take `COc1cc(C2Oc3cc(-c4cc(=O)c5c(O)cc(O)cc5o4)ccc3OC2C=O)ccc1O` (configuration not stated): the IC50 result in [1] and in [5] was “Non-Toxic” in each case. In addition, the pIC50 in assay [2] was 4.02; in [3], 4.36; in assay [4], 4.06; in assay [6] it was 4.20.
In the case of `COc1cc(C2Oc3cc(-c4cc(=O)c5c(O)cc(O)cc5o4)ccc3OC2c2cc(C(C)(C)O)on2)ccc1O` (configuration not stated), the IC50 entry in assay [1] and in [5] was “Non-Toxic” in each case. Besides, the pIC50 is 5.32 in assay [2], 6.19 in assay [3], 5.54 in [4] and 5.84 in [6].
On to `COc1cc(C2Oc3cc(-c4cc(=O)c5c(O)cc(O)cc5o4)ccc3OC2c2cc(C(=O)NS(=O)(=O)c3ccc(Cl)cc3)on2)ccc1O` (configuration not stated), for which the IC50 result in assay [1] is “Non-Toxic”. Also, the negative logarithm of the IC50 (pIC50) was 5.06 in assay [2]; 5.38 in [3]; 5.18 in [4]; 4.26 in [5]; 5.21 in assay [6].
For the compound `COc1cc(C2Oc3cc(-c4cc(=O)c5c(O)cc(O)cc5o4)ccc3OC2c2cc(C(=O)Nc3ccc(C(F)(F)F)cc3)on2)ccc1O` (configuration not stated), the IC50 result in assay [1] and in assay [5] was “Non-Toxic” throughout. For the same compound, the negative logarithm of the IC50 (pIC50) in assay [2] is 5.44; in [3], 6.02; in assay [4], 6.12; in assay [6], 5.40.
Consider `COc1cc(C2Oc3cc(-c4cc(=O)c5c(O)cc(O)cc5o4)ccc3OC2c2cc(Cc3ccccc3)on2)ccc1O` (configuration not stated), for which the IC50 result in assay [1] and in assay [5] was “Non-Toxic” each time. Also, the negative-log IC50 (pIC50) in assay [2] is 5.15; in assay [3], 6.05; in assay [4] it was 5.41; in [6], 5.34.
As for `COc1cc(C2Oc3cc(-c4cc(=O)c5c(O)cc(O)cc5o4)ccc3OC2c2cc(CN)on2)ccc1O` (configuration not stated), the IC50 entry in [1] and in assay [5] was “Non-Toxic” in each case. The pIC50 in [2] was 5.28; in assay [3], 5.34; in assay [4], 5.66; in [6], 5.12.
Consider `COc1cc(C2Oc3cc(-c4cc(=O)c5c(O)cc(O)cc5o4)ccc3OC2/C=C2/C(=O)ONC2C)ccc1O` (configuration not stated), for which the IC50 result in assay [1] was “Non-Toxic”; in [2] it was “Not Active”; in assay [3], “Not Active”; in [4], “Not Active”; in assay [5], “Non-Toxic”; in [6], “Not Active”.
For the compound `COc1cc(C2Oc3cc(-c4cc(=O)c5c(O)cc(O)cc5o4)ccc3OC2/C=C2/C(=O)ONC2c2ccccc2)ccc1O` (configuration not stated), the IC50 result in [1] and in assay [5] was “Non-Toxic” in each case. Moreover, the pIC50 is 4.87 in assay [2], 4.81 in [3], 5.00 in assay [4] and 4.73 in assay [6].
For `COc1cc(C2Oc3cc(-c4cc(=O)c5c(O)cc(O)cc5o4)ccc3OC2c2cc(C(=O)NC3CCCCC3)on2)ccc1O` (configuration not stated), the IC50 entry in [1] and in assay [5] was “Non-Toxic” throughout. Moreover, the pIC50 was 4.10 in assay [2], 4.54 in assay [3], 4.84 in assay [4] and 4.18 in [6].
With `COc1cc(C2Oc3cc(-c4cc(=O)c5c(O)cc(O)cc5o4)ccc3OC2/C=C2/C(=O)ONC2c2ccc(F)cc2)ccc1O` (configuration not stated), the IC50 entry in assay [1] and in [5] was “Non-Toxic” throughout. Also, the pIC50 was 5.85 in [2], 5.10 in assay [3], 5.12 in [4] and 4.86 in assay [6].
As to `COc1cc(C2Oc3cc(-c4cc(=O)c5c(O)cc(O)cc5o4)ccc3OC2/C=C2/C(=O)ONC2CCl)ccc1O` (configuration not stated), the pIC50 is 5.26 in assay [1] (Homo sapiens, WI-38, 24 h, read-out: IC50); 7.02 in assay [2]; 7.46 in [3]; 7.15 in [4]; 5.31 in assay [5]; 7.40 in [6].
Take `COc1cc(C2Oc3cc(-c4cc(=O)c5c(O)cc(O)cc5o4)ccc3OC2CO)ccc1O` (configuration not stated): the IC50 entry in [1] and in [5] was “Non-Toxic” each time. The pIC50 in [2] was 4.05; in assay [3] it was 4.31; in [4], 4.17; in [6] it was 4.15. Moreover, the outcome in assay [7], in [8], in assay [9], in [10] and in [11] was inactive.
`COc1cc(C2Oc3cc(-c4cc(=O)c5c(O)cc(O)cc5o4)ccc3OC2c2noc(C)c2CO)ccc1O` (configuration not stated): the IC50 entry in assay [1] and in assay [5] was “Non-Toxic” throughout. The pIC50 in assay [2] was 4.17; in assay [3], 4.33; in [4], 4.29; in assay [6], 4.16.
As to `COc1cc(C2Oc3cc(-c4cc(=O)c5c(O)cc(O)cc5o4)ccc3OC2c2cc(CO)on2)ccc1O` (configuration not stated), the IC50 result is on record as “Non-Toxic” in assay [1]; “Not Active” in [2]; “Not Active” in assay [4]; “Non-Toxic” in [5]; “Not Active” in assay [6]. Also, the pIC50 in assay [3] was 4.13.
As to `CCCC1NOC(=O)/C1=C/C1Oc2ccc(-c3cc(=O)c4c(O)cc(O)cc4o3)cc2OC1c1ccc(O)c(OC)c1` (configuration not stated), the IC50 result in [1] is “Non-Toxic”; in assay [2], “Not Active”; in assay [4] it was “Not Active”; in [5] it was “Non-Toxic”. The pIC50 was 4.22 in assay [3] and 4.03 in [6].
As to `COc1cc(C2Oc3cc(-c4cc(=O)c5c(O)cc(O)cc5o4)ccc3OC2/C=C2/C(=O)ON(C)C2C)ccc1O` (configuration not stated), in assay [1], the IC50 result is given as “Non-Toxic”. Besides, the pIC50 in assay [2] was 5.35; in assay [3] it was 5.62; in [4], 5.42; in assay [5] it was 4.17; in assay [6], 5.51.
`COc1cc(C2Oc3cc(-c4cc(=O)c5c(O)cc(O)cc5o4)ccc3OC2c2cc(-c3ccc(C)cc3)on2)ccc1O` (configuration not stated): the IC50 entry in [1] is on record as “Non-Toxic”; in assay [2], “Not Active”; in assay [3] it was “Not Active”; in assay [5] it was “Non-Toxic”; in assay [6], “Not Active”. Also, the pIC50 in [4] is 4.11.
